JNK3 inh = JNK3 kinase activity inhibitors, primary screen, biochemical, human, purified enzyme; 60,000 tested, 0.61% active; inhibition, % at 8 µM; Mitogen-activated protein kinase 10 (Homo sapiens), P53779; HTS; in the data active means inhibition above about 17%;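 further: 0% = DMSO and 100% = reference inhibitor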
Target sequence (P53779 whole entry, looked up): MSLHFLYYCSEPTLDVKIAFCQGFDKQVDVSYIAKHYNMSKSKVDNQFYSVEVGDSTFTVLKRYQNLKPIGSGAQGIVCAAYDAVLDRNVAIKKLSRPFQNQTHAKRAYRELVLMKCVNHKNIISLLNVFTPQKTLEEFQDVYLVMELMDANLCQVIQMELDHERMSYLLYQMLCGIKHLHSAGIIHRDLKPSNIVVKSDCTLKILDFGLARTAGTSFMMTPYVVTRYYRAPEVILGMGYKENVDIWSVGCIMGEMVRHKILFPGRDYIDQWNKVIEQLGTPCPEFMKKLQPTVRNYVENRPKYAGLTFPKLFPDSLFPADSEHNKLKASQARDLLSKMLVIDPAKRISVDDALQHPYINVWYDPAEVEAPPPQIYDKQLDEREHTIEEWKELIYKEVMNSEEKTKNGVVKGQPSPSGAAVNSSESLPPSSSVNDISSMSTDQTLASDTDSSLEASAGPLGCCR
PKA inh = inhibitors of human PKA kinase activity, primary screen, biochemical, ATP-depletion luminescence, Kemptide substrate; cAMP-dependent protein kinase catalytic subunit alpha (Homo sapiens), P17612; AID 524, 2006; 65,000 tested, 0.1% active; inhibition, % at 6 µM; PKA Kemptide phosphorylation, Kinase-Glo ATP luminescence;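 active means inhibition above the screen-wide mean inhibition plus 3 SD, cut at about 21% in these data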
MMP-13 inhibitor = human MMP13 inhibitors, primary screen, biochemical, FRET peptide cleavage; MMP-13 fTHP FRET cleavage, Mca fluorescence; Collagenase 3 (Homo sapiens), P45452; inhibition, % at 4 µM; 65,000 tested, 0.07% active;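 active means inhibition above the mean of compound-free control plate wells plus 3 SD, cut at about 14% in these data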;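 further: 0% = DMSO wells and 100% = wells with reference MMP-13 inhibitor after basal subtraction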
S1P1 ag-PAM = S1P1 agonists and agonism potentiators, primary screen, cell-based, primary and confirmation screens, CRE-bla reporter; Sphingosine 1-phosphate receptor 1 (Homo sapiens), P21453; 56,000 tested, 0.57% active; activation, % at 9.5 µM; S1P1 CRE-bla cells, forskolin, beta-lactamase FRET, potentiator mode; S1P1 agonist co-added at EC20, 2 nM; 100% = saturating reference agonist, 0% = basal;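 active means activation above a cutoff set at the mean activation of all tested compounds plus 3 SD, cut at about 54% in these data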;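 further: forskolin at 4 µM as EC80 and the EC20 agonist is SEW2871; 100% = SEW2871 at its EC100 plus forskolin at EC80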
ROCK2 blocker = inhibitors of human ROCK2 kinase, primary screen, biochemical, high-throughput, luminescence; Rho-associated protein kinase 2 (Homo sapiens), O75116; 60,000 tested, 0.35% active; inhibition, % at 6 µM; purified ROCK2, Kinase-Glo ATP depletion luminescence;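 active means inhibition above the screen-wide mean inhibition plus 3 SD, cut at about 18% in these data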;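 further: plate controls were DMSO wells for no effect and Y-27632 control wells after no-enzyme background subtraction for full effect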
S1P3 ag = human S1P3 receptor agonists, primary screen, cell-based, primary and confirmation, NFAT-BLA reporter; S1P3 NFAT-BLA reporter cells, agonism, FRET ratio; relative to 1 µM S1P, basal subtracted; activation, % at 4.5 µM; 60,000 tested, 0.1% active; AID 373, 2006;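 active means activation above the screen-wide mean plus 3 SD, cut at about 4.5% in these data, passing the limit was not always enough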
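material = human S1P3 NFAT-BLA reporter CHO cells | schedule = 4 h compound at 37 °C, 2 h substrate at RT | measured by = fluorescent BLA substrate, ex 405 nm, em 460/535 nm ratio | controls = 1 µM S1P reference | replication = primary once, confirmation triplicate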
The depositor's hits bear a star. Compounds with a hit are over-represented: about 1.2% of the library has one in this group of screens.

CCOC(=O)CCC(NC(=O)c1ccc(NCN2C(=O)CCC2=O)cc1)C(=O)OCC (configuration not stated) was read as JNK3 inh -4, PKA inh 3, MMP-13 inhibitor 0, S1P1 ag-PAM 15, ROCK2 blocker 2 and S1P3 ag -1.
For COc1ccc(N2CCN(Cc3nc4c(c(=O)n(C)c(=O)n4C)n3Cc3ccccc3C)CC2)cc1 the results were JNK3 inh -2, PKA inh 8, MMP-13 inhibitor -1, S1P1 ag-PAM -18, ROCK2 blocker 5 and S1P3 ag 1.
Screening c1ccc(CNc2ncnc3ccccc23)cc1 returned JNK3 inh 0, PKA inh 18, MMP-13 inhibitor 1, S1P1 ag-PAM 106*, ROCK2 blocker 7 and S1P3 ag -2.
CCOC(=O)c1cc2ccc(OC(=O)c3ccco3)cc2oc1=O was read as JNK3 inh 0, PKA inh 5, MMP-13 inhibitor inactive, S1P1 ag-PAM -291, ROCK2 blocker 1 and S1P3 ag 28*.
For Cc1nc(N)sc1-c1csc(Nc2ccc(Cl)cn2)n1 the results were JNK3 inh 5, PKA inh 9, MMP-13 inhibitor 16*, ROCK2 blocker 3 and S1P3 ag -1.
COc1ccc(C2C(C(=O)NCc3ccco3)CCC(=O)N2c2ccc(OC)cc2)cc1 (configuration not stated) was read as JNK3 inh 17*, PKA inh -1, MMP-13 inhibitor -4, S1P1 ag-PAM -21, ROCK2 blocker 2 and S1P3 ag -1.
Screening CCC(=O)c1ccc(OCCSc2ncccn2)cc1 returned JNK3 inh -9, PKA inh -6, MMP-13 inhibitor 3, ROCK2 blocker -3 and S1P3 ag -1.
`CC(C)N1CCc2c(sc(NC(=O)c3ccc(S(=O)(=O)N4CCOCC4)cc3)c2C(N)=O)C1` gave JNK3 inh -12, PKA inh 0, MMP-13 inhibitor 14*, S1P1 ag-PAM -35, ROCK2 blocker 5 and S1P3 ag 0.
For CCOc1cccc(NC(=O)C2CCCN(S(=O)(=O)c3ccc(-n4cnnn4)cc3)C2)c1 (configuration not stated) the results were JNK3 inh 21*, PKA inh 2, MMP-13 inhibitor -2, S1P1 ag-PAM 14, ROCK2 blocker -2 and S1P3 ag 0.
O=C(CN1CCC(NC(=O)c2cccc(F)c2)CC1)NCc1ccccc1F was read as PKA inh 4 and MMP-13 inhibitor 6.
For NC(=O)c1oc2ccccc2c1NC(=O)c1ccc(F)cc1 the results were JNK3 inh 26*, PKA inh 2, MMP-13 inhibitor -4, S1P1 ag-PAM 2, ROCK2 blocker 4 and S1P3 ag 0.
O=C(NCc1cccnc1)c1cccc2c1C(=O)N(C1CCCCC1)C2 was read as JNK3 inh 26*, PKA inh -3, MMP-13 inhibitor 3, S1P1 ag-PAM -8, ROCK2 blocker 0 and S1P3 ag 0.
`Cc1nnc2ccc(Oc3ccc(-c4ccccc4)cc3)nn12` gave JNK3 inh -3, PKA inh 3, MMP-13 inhibitor 6, S1P1 ag-PAM 68*, ROCK2 blocker 0 and S1P3 ag -1.
`COCC(C)NCc1ccccc1C` (configuration not stated) gave JNK3 inh 3, PKA inh 10, MMP-13 inhibitor 2, S1P1 ag-PAM -6, ROCK2 blocker 2 and S1P3 ag -1.
Screening O=S(=O)(CCSc1nc2ccccc2o1)c1nc2ccccc2s1 returned JNK3 inh -5, PKA inh 3, MMP-13 inhibitor 4, S1P1 ag-PAM 55, ROCK2 blocker -7 and S1P3 ag -1.
Screening Nc1ccc2cn[nH]c2c1 returned JNK3 inh 0, PKA inh 8, MMP-13 inhibitor -2, S1P1 ag-PAM -15, ROCK2 blocker 23* and S1P3 ag -2.
`Cc1nc2cccc(C(=O)NCc3ccccc3)c2o1` gave JNK3 inh 23*, PKA inh -7, MMP-13 inhibitor -15, S1P1 ag-PAM 17, ROCK2 blocker -6 and S1P3 ag -2.
`CCOc1ccc(-n2nc(C(=O)N3CCOCC3)c3ccccc3c2=O)cc1` gave JNK3 inh -2, PKA inh 8, MMP-13 inhibitor 4, S1P1 ag-PAM -26, ROCK2 blocker 8 and S1P3 ag 0.
For COC(=O)c1ccccc1NC(=O)NCc1ccccn1 the results were JNK3 inh -3, PKA inh 0, MMP-13 inhibitor -10, S1P1 ag-PAM -11, ROCK2 blocker -1 and S1P3 ag 6.
Screening COc1ccc(-c2nc(-c3cccc(C)c3)no2)cc1OC returned JNK3 inh 2, PKA inh 1, MMP-13 inhibitor -4, S1P1 ag-PAM 108*, ROCK2 blocker 0 and S1P3 ag 0.
For Cc1nc(SCC(=O)N2CCC(C(N)=O)CC2)n[nH]1 the results were JNK3 inh 9, PKA inh 15, MMP-13 inhibitor 3, S1P1 ag-PAM 2, ROCK2 blocker 4 and S1P3 ag 0.
`COc1cccc(-c2nc(-c3ccc(NC(=O)c4cccnc4)cc3)no2)c1` gave JNK3 inh -4, PKA inh 6, MMP-13 inhibitor 2, S1P1 ag-PAM 60*, ROCK2 blocker 2 and S1P3 ag -1.
Screening O=C1c2ccccc2C(=O)N1CCc1nc2ccccc2c(=O)n1CCCn1ccnc1 returned JNK3 inh 0, PKA inh 8, MMP-13 inhibitor 10, S1P1 ag-PAM -15, ROCK2 blocker 6 and S1P3 ag -1.
For Cn1c(=O)cc(SCC(=O)Nc2ccccn2)c2ccccc21 the results were JNK3 inh 10, PKA inh 7, MMP-13 inhibitor 6, S1P1 ag-PAM -12, ROCK2 blocker 1 and S1P3 ag -1.
`COc1ccccc1-n1c(SCC(=O)NC2CCCCC2)nc2c(c1=O)SCC2` gave JNK3 inh 0, PKA inh 8, MMP-13 inhibitor 3, S1P1 ag-PAM 9, ROCK2 blocker 2 and S1P3 ag -1.
`COC(=O)c1ccc(NC(=O)CSc2n[nH]c(-c3ccncc3)n2)cc1` gave JNK3 inh 12, PKA inh 12, MMP-13 inhibitor 3, S1P1 ag-PAM -1, ROCK2 blocker 14 and S1P3 ag -1.
